The values that follow come from ChEMBL document CHEMBL1770062, “Synthesis and in vitro antitumor activity of new butenolide-containing dithiocarbamates” (Bioorg Med Chem Lett, 2011).

The structures appear in SMILES notation.

Common to all, as to format: functional, cell-based
One assay has as its system MCF7. The experiment in a line: Antitumor activity against human MCF7 cells after 72 hrs by MTT assay. In outline: (§1)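 Cells in RPMI 1640 with 10% FBS, 2 mm glutamine, penicillin and streptomycin were seeded at 5 × 10³ per well in 96-well plates. After 24 h at 37 °C the medium was replaced with medium holding compound at several concentrations, and cells were exposed for 72 h. MTT (5 mg/mL stock in PBS) was added for 4 h at 37 °C, formazan was dissolved in DMSO and absorbance read at 490 nm. IC50 was taken from dose–response curves, at least three independent experiments, mean ± SE.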
(Tetrazolium assays rely on reduction of a dye to a coloured formazan, in cell work by metabolically active cells.)

A further assay deals with PC-3. The experiment in a line: Antitumor activity against human PC3 cells after 72 hrs by MTT assay. In a few lines:
as §1

Assay [1] is described as follows: Antitumor activity against human SPC-A1 cells after 72 hrs by MTT assay. In outline:
as §1

Assay [2] can be described thus: Antitumor activity against human EC9706 cells after 72 hrs by MTT assay. In a few lines: as §1
The test system of a further assay is HeLa. The experiment in a line: Antitumor activity against human HeLa cells after 72 hrs by MTT assay. In outline:
as §1

Setting [3] is: Homo sapiens, MCF7, 72 h, read-out: IC50.
Setting [4] is: Homo sapiens, PC-3, 72 h, read-out: IC50.
Where [5] appears, read: Homo sapiens, SPCA1, 72 h, read-out: IC50.
The mark [6] stands for this setting: Homo sapiens, EC9706, 72 h, read-out: IC50.
Setting [7] is: Homo sapiens, HeLa, 72 h, read-out: IC50.

As for `CNC(=S)SCC1=CCOC1=O`, the IC50 was 83.1 µM in the assay with MCF7 (setting [3]); 76.5 µM with PC-3 (setting [4]); 43.9 µM in assay [1] (setting [5]); 85.4 µM in assay [2] (setting [6]); 36.1 µM in the assay with HeLa (setting [7]).

Regarding `CCNC(=S)SCC1=CCOC1=O`, the IC50 in the assay with MCF7 (setting [3]) was 80.1 µM; with PC-3 (setting [4]), 30.6 µM; in assay [1] (spc-a1), “Not Active”; in assay [2] (setting [6]) it was 44.4 µM; in the assay on HeLa (hela) it was “Not Active”.

In the case of `CN(C)C(=S)SCC1=CCOC1=O`, the IC50 with MCF7 (setting [3]) is > 50 µg/mL; in the assay on PC-3 (setting [4]), 147 µM; in assay [1] (setting [5]), > 50 µg/mL; in assay [2] (setting [6]) it was 182 µM; with HeLa (setting [7]), 114 µM.

Turning to `CCN(CC)C(=S)SCC1=CCOC1=O`, the half-inhibitory concentration (IC50) with MCF7 (setting [3]) was 121 µM; with PC-3 (setting [4]), 57.1 µM; in assay [1] (setting [5]), 87 µM; in assay [2] (setting [6]), 136 µM; in the assay with HeLa (setting [7]), 1.39 µM.

Regarding `CC(C)NC(=S)SCC1=CCOC1=O`, the IC50 with MCF7 (setting [3]) was determined as 134 µM; in the assay on PC-3 (setting [4]), 49.4 µM; in assay [1] (setting [5]), 108 µM; in assay [2] (setting [6]), 59.4 µM; in the assay with HeLa (setting [7]), 137 µM.

With `O=C1OCC=C1CSC(=S)NC1CC1`, the IC50 with MCF7 (setting [3]) is 94.9 µM; in the assay with PC-3 (setting [4]), 117 µM; in assay [1] (setting [5]) it was 57.5 µM; in assay [2] (setting [6]), 53.6 µM; with HeLa (setting [7]), 24.1 µM.

With `O=C1OCC=C1CSC(=S)NC1CCCCC1`, the IC50 in the assay on MCF7 (setting [3]) was 180 µM; with PC-3 (setting [4]), > 50 µg/mL; in assay [1] (setting [5]) it was > 50 µg/mL; in assay [2] (setting [6]), > 50 µg/mL; in the assay on HeLa (setting [7]), 150 µM.

As for `O=C1OCC=C1CSC(=S)N1CCCC1`, the IC50 in the assay on MCF7 (setting [3]) came to 56.4 µM; with PC-3 (setting [4]), 114 µM; in assay [1] (setting [5]), 31.4 µM; in assay [2] (setting [6]), 14.4 µM; in the assay with HeLa (setting [7]), 2.63 µM.

In the case of `CN1CCN(C(=S)SCC2=CCOC2=O)CC1`, the IC50 in the assay on MCF7 (setting [3]) stood at 86.5 µM; with PC-3 (setting [4]), 40.5 µM; in assay [1] (setting [5]), 53.7 µM; in assay [2] (setting [6]), 14.3 µM; in the assay on HeLa (setting [7]), 0.77 µM.

On to `O=C1OCC=C1CSC(=S)N1CCOCC1`, for which the IC50 with MCF7 (setting [3]) is 60.3 µM; in the assay with PC-3 (setting [4]), 48.8 µM; in assay [1] (setting [5]), 37.9 µM; in assay [2] (setting [6]), 26 µM; in the assay on HeLa (setting [7]), 2.43 µM.

With `O=C1OCC=C1CSC(=S)Nc1ccccc1`, the IC50 is 89.9 µM in the assay with MCF7 (setting [3]); 186 µM with PC-3 (setting [4]); 95.3 µM in assay [1] (setting [5]); 16.2 µM in assay [2] (setting [6]); 111 µM in the assay with HeLa (setting [7]).

For the compound `Cc1ccc(NC(=S)SCC2=CCOC2=O)cc1`, the half-inhibitory concentration (IC50) was found to be 97.4 µM in the assay with MCF7 (setting [3]); 93.5 µM in the assay with PC-3 (setting [4]); 63.8 µM in assay [1] (setting [5]); 91 µM in assay [2] (setting [6]); 5.44 µM in the assay with HeLa (setting [7]).

For the compound `O=C1OCC=C1CSC(=S)Nc1ccc(Cl)cc1`, the IC50 result (with MCF7 (mcf7); in the assay on PC-3 (pc-3); in assay [1] (spc-a1); in assay [2] (ec9706); with HeLa (hela)) was “Not Active” in each case.

Take `O=C1OCC=C1CSC(=S)NCc1ccccc1`: the IC50 was 31.9 µM in the assay on MCF7 (setting [3]); 13.7 µM in the assay with PC-3 (setting [4]); 20.1 µM in assay [1] (setting [5]); 34.3 µM in assay [2] (setting [6]); 15.1 µM with HeLa (setting [7]).

In the case of `CN(C)C(=S)SCC1=CC(=O)OC1`, the IC50 was 159 µM with MCF7 (setting [3]); > 50 µg/mL in the assay with PC-3 (setting [4]); > 50 µg/mL in assay [1] (setting [5]); 7.55 µM in assay [2] (setting [6]); > 50 µg/mL in the assay with HeLa (setting [7]).

As to `CCN(CC)C(=S)SCC1=CC(=O)OC1`, the IC50 with MCF7 (setting [3]) was > 50 µg/mL; in the assay on PC-3 (setting [4]), > 50 µg/mL; in assay [1] (setting [5]), 57.1 µM; in assay [2] (setting [6]), > 50 µg/mL; in the assay on HeLa (setting [7]), 21 µM.

On to `CC(C)N(C(=S)SCC1=CC(=O)OC1)C(C)C`, for which the IC50 with MCF7 (setting [3]) was > 50 µg/mL; in the assay on PC-3 (setting [4]) it was > 50 µg/mL; in assay [1] (setting [5]), > 50 µg/mL; in assay [2] (setting [6]), 49.2 µM; in the assay on HeLa (setting [7]), 28.5 µM.

In the case of `O=C1C=C(CSC(=S)N2CCCC2)CO1`, the IC50 was 169 µM with MCF7 (setting [3]); > 50 µg/mL with PC-3 (setting [4]); 60 µM in assay [1] (setting [5]); 106 µM in assay [2] (setting [6]); > 50 µg/mL in the assay with HeLa (setting [7]).

As to `CN1CCN(C(=S)SCC2=CC(=O)OC2)CC1`, the IC50 is > 50 µg/mL in the assay with MCF7 (setting [3]); > 50 µg/mL in the assay on PC-3 (setting [4]); > 50 µg/mL in assay [1] (setting [5]); 35.8 µM in assay [2] (setting [6]); > 50 µg/mL with HeLa (setting [7]).

As to `O=C1C=C(CSC(=S)N2CCOCC2)CO1`, the IC50 (with MCF7 (setting [3]); in the assay on PC-3 (setting [4]); in assay [2] (setting [6]); with HeLa (setting [7])) was > 50 µg/mL each time.

In the case of `CN(Cc1ccccc1)C(=S)SCC1=CC(=O)OC1`, the IC50 (with MCF7 (setting [3]); in the assay on PC-3 (setting [4]); in assay [1] (setting [5]); in assay [2] (setting [6]); in the assay on HeLa (setting [7])) was > 50 µg/mL throughout.

Take `O=C1CC2(CO1)CSC(=S)N2C1CC1` (centres undefined): the IC50 is > 50 µg/mL in the assay with MCF7 (setting [3]); > 50 µg/mL in the assay with PC-3 (setting [4]); > 50 µg/mL in assay [1] (setting [5]); > 50 µg/mL in assay [2] (setting [6]); 28.7 µM in the assay on HeLa (setting [7]).

Turning to `O=C1CC2(CO1)CSC(=S)N2Cc1ccccc1` (centres undefined), the IC50 (in the assay on MCF7 (setting [3]); in the assay with PC-3 (setting [4]); in assay [1] (setting [5]); in assay [2] (setting [6]); in the assay on HeLa (setting [7])) was > 50 µg/mL each time.

Turning to `O=C1CC2(CO1)CSC(=S)N2c1ccccc1` (centres undefined), the IC50 in the assay on MCF7 (setting [3]) was 134 µM; with PC-3 (setting [4]) it was > 50 µg/mL; in assay [1] (setting [5]), 101 µM; in assay [2] (setting [6]) it was 128 µM; in the assay with HeLa (setting [7]), 18 µM.

In the case of `Cc1ccc(N2C(=S)SCC23COC(=O)C3)cc1` (centres undefined), the IC50 in the assay on MCF7 (setting [3]) was > 50 µg/mL; with PC-3 (setting [4]) it was 98.1 µM; in assay [1] (setting [5]) it was > 50 µg/mL; in assay [2] (setting [6]), > 50 µg/mL; with HeLa (setting [7]), > 50 µg/mL.

Turning to `O=C1CC2(CO1)CSC(=S)N2c1ccc(Cl)cc1` (centres undefined), the IC50 with MCF7 (setting [3]) is > 50 µg/mL; in the assay with PC-3 (setting [4]), > 50 µg/mL; in assay [1] (setting [5]), > 50 µg/mL; in assay [2] (setting [6]), 32.6 µM; with HeLa (setting [7]) it was > 50 µg/mL.

As for `O=C1CC2(CO1)CSC(=S)N2c1ccc(F)cc1` (centres undefined), the IC50 (with MCF7 (setting [3]); in the assay on PC-3 (setting [4]); in assay [1] (setting [5]); in assay [2] (setting [6]); in the assay with HeLa (setting [7])) was > 50 µg/mL each time.

With `O=C1CC2(CO1)CSC(=S)N2c1ccccc1O` (centres undefined), the IC50 (in the assay with MCF7 (setting [3]); in the assay on PC-3 (setting [4]); in assay [1] (setting [5]); in assay [2] (setting [6]); in the assay with HeLa (setting [7])) was > 50 µg/mL each time.

In the case of `O=c1[nH]cc(F)c(=O)[nH]1` [FLUOROURACIL], the IC50 in the assay on MCF7 (setting [3]) was 7.54 µM; with PC-3 (setting [4]), 29.3 µM; in assay [1] (setting [5]) it was 26.9 µM; in assay [2] (setting [6]) it was 20.3 µM; with HeLa (setting [7]) it was 41.5 µM.

The term IC50 denotes the midpoint of a concentration-inhibition curve.
